Screens deposited in PubChem BioAssay by several laboratories.
Compounds with a hit are over-represented: about 1.5% of the library has one in this group of screens.
Rad51 HR inh: Rad51 (human) homologous recombination inhibition. hRad51 DNA strand exchange, fluorescence dequenching. inhibition, % at 10 µM. 200,000 compounds, 0.085% hits. AID 1385;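 active = inhibition above 40% at the single screening dose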
Target sequence (Q06609 whole entry, looked up): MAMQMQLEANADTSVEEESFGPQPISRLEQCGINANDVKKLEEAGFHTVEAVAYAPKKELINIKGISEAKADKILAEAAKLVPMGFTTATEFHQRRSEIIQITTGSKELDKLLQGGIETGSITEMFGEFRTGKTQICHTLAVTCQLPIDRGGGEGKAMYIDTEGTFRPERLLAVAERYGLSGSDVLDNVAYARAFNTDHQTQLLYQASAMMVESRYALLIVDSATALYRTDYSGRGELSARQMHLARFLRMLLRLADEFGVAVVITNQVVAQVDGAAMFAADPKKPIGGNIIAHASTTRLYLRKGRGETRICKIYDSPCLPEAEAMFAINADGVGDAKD
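Test system: preformed human Rad51 ssDNA filaments. Compound dosing: single dose, 10 µM final compound. Incubation: filaments 15 min 37 °C, then compound 30 min. Technique: FRET fluorescence dequenching, excitation 485 nm, emission 520 nm. Read-out basis: percent inhibition from fluorescence, normalised to plate control and blank means. Benchmarks: plate controls and plate blanks.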
b-catenin transl: modulators of beta-catenin nuclear translocation; nuclear translocation activity, % at 5 µM; 190,000 compounds, 0.3% hits; HeLa beta-catenin nuclear translocation, immunofluorescence imaging;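 active = nuclear translocation activity above 50% at 5 µM, with a well cell count of 50 or more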;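 note: per-cell ratio of nuclear to cytoplasmic median beta-catenin stain intensity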
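Test system: human HeLa cells, native beta-catenin. Compound dosing: 5 µM primary single dose, 0.1% DMSO, 0.02–20 µM confirmation series. Incubation: compound exposure 24 h at 37°C. Detection: beta-catenin immunostaining with DAPI counterstain, 20x imaging, 6 fields/well. Read-out basis: Nuclear/cytoplasmic beta-catenin signal ratio, % activation.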
TbHK1 inh: blocks Trypanosoma brucei hexokinase 1 activity; recombinant TbHK1, G6PDH-coupled NADH A340; inhibition, % at 10 µM; 220,000 compounds, 0.11% hits; AID 1430;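 active = inhibition of 50% or more in the single-dose primary screen; inactive = inhibition below 50%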
Dynein cargo inh: blocks dynein driven cargo transport along microtubules; 3617.4 mouse cells, GR-EGFP nuclear translocation imaging; test concentration mostly 20 µM; stimulated with dexamethasone, 1 µM; active compounds read low; 220,000 compounds, 0.47% hits; z-score, hits read low;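 active = plate z-score of nuclear minus cytoplasmic receptor signal below a set negative limit, without overly bright fluorescence or cell loss, cut at about -3.5 in these data, passing the limit was not always enough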;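 note: z-score of nuclear minus cytoplasmic ring GR-EGFP intensity difference per well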
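Buffer or medium: tet-free, stripped-serum medium; reagent: dexamethasone at 1.0 µM final, 30 min; incubation: 48 h induction, 1 h compound, 30 min dex at 37 °C; measured by: formaldehyde fixation, Hoechst nuclear stain, 10x automated fluorescence imaging; read-out: nuclear-to-cytoplasmic GR-EGFP distribution per well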
MT stabilizer: stabilizes microtubules in HeLa cells. HeLa tubulin immunostaining HCS, 24 h; share of cells brighter than vehicle mean+2SD. % tubulin-high responders, % at 10 µM. 200,000 compounds, 0.83% hits;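 active = plate Z-score above 3 for both tubulin-high and condensed-nucleus cell shares, with cell loss under 80%, at 10 µM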;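 note: anti alpha tubulin signal scored within the nucleus-defined area of each cell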
Numbers stand for hits.

`Cc1cc(NC(=O)CSc2c3c(nc4ccccc24)CCC3)no1` gave TbHK1 inh inactive, Dynein cargo inh inactive and MT stabilizer inactive.
N#C/C(C(=O)NCCc1ccccc1)=C1/N=C(NC(=O)c2cccs2)c2ccccc21 was read as Rad51 HR inh inactive, b-catenin transl inactive, TbHK1 inh inactive, Dynein cargo inh inactive and MT stabilizer 11.7.
`O=C(/C=C/c1cccs1)Nc1ccc(Br)cn1` gave Rad51 HR inh inactive, b-catenin transl 165.7, TbHK1 inh inactive, Dynein cargo inh inactive and MT stabilizer inactive.
Screening Cc1[nH][nH]c(=O)c1C(c1ccc(-c2ccc(Cl)c(C(=O)O)c2)o1)c1c(C)[nH][nH]c1=O returned b-catenin transl inactive, TbHK1 inh inactive, Dynein cargo inh inactive and MT stabilizer inactive.
For CCOC(=O)N1CCN(CCC(=O)c2ccc(Cl)cc2)CC1 the results were TbHK1 inh inactive, Dynein cargo inh -5.4 and MT stabilizer inactive.
Screening CN(NC(=O)c1ccc(Cl)cc1)c1nc(-c2ccccc2)nnc1C(F)(F)F returned b-catenin transl inactive, TbHK1 inh inactive, Dynein cargo inh inactive and MT stabilizer inactive.
`COc1ccc(C(=O)/C(=C\c2ccco2)N2C=CC=CC2=C(C#N)C#N)cc1` gave Rad51 HR inh inactive, b-catenin transl inactive, TbHK1 inh inactive, Dynein cargo inh inactive and MT stabilizer inactive.
COc1cc(C2C(C#N)=C(N)Oc3cc(N)ccc32)cc(OC)c1OC (stereo unspecified) was read as Rad51 HR inh inactive, b-catenin transl 71.4, TbHK1 inh inactive, Dynein cargo inh inactive and MT stabilizer 18.4.
O=C(COc1ccc([N+](=O)[O-])cc1)Nc1ccc2c(c1)OCO2 was read as Rad51 HR inh inactive, b-catenin transl inactive, TbHK1 inh inactive, Dynein cargo inh inactive and MT stabilizer 12.
Screening CCOC(=O)COc1ccccc1/C=N/O returned Rad51 HR inh inactive, b-catenin transl inactive, TbHK1 inh inactive, Dynein cargo inh inactive and MT stabilizer inactive.
`N#Cc1ccccc1CSc1nnc(Cc2ccccc2)o1` gave Rad51 HR inh inactive, b-catenin transl inactive, TbHK1 inh inactive, Dynein cargo inh inactive and MT stabilizer inactive.
Screening CC(C)(C)S(=O)(=O)c1nc2ccccc2s1 returned Rad51 HR inh inactive, b-catenin transl inactive, TbHK1 inh inactive, Dynein cargo inh inactive and MT stabilizer inactive.
COc1cc(C(=O)Nc2cccc(C)c2C)c(Br)c(OC)c1OC was read as Rad51 HR inh 48, b-catenin transl inactive, TbHK1 inh inactive, Dynein cargo inh inactive and MT stabilizer inactive.
CCOC(=O)Cn1ncc(-c2ccccc2)c1N was read as Rad51 HR inh inactive, b-catenin transl inactive, TbHK1 inh inactive, Dynein cargo inh inactive and MT stabilizer inactive.
`CCOC(=O)C(NC(C)=O)(Nc1ccc(S(=O)(=O)Nc2cc(C)on2)cc1)C(F)(F)F` (stereo unspecified) gave Rad51 HR inh 41, b-catenin transl inactive, TbHK1 inh inactive, Dynein cargo inh inactive and MT stabilizer inactive.
`O=C(COc1ccc(S(=O)(=O)N2CCOCC2)cc1)Nc1ccc(Cl)c(C(F)(F)F)c1` gave Rad51 HR inh inactive, b-catenin transl inactive, TbHK1 inh inactive, Dynein cargo inh inactive and MT stabilizer 32.
For Cc1[nH][nH]c(=O)c1C(c1c(C)[nH][nH]c1=O)c1cn(Cc2ccc(F)cc2)c2ccccc12 the results were Rad51 HR inh inactive, b-catenin transl inactive, TbHK1 inh inactive, Dynein cargo inh inactive and MT stabilizer 20.
`CCOC(=O)C(C)Oc1cccc2c(=O)n(CC(=O)NCCc3ccccc3)ccc12` (stereo unspecified) gave b-catenin transl inactive, TbHK1 inh inactive and Dynein cargo inh inactive.
Screening CCc1ccc(NC(=O)C(=O)NCCOc2ccccc2Cl)cc1 returned Rad51 HR inh inactive, b-catenin transl inactive, TbHK1 inh inactive, Dynein cargo inh inactive and MT stabilizer 26.
Screening CCCCCCC(=O)Cc1cc(OC)c(OC)cc1C=C(C(=O)OCC)C(=O)OCC returned Rad51 HR inh inactive, TbHK1 inh inactive, Dynein cargo inh -4.3 and MT stabilizer inactive.
`CCN(CC)S(=O)(=O)c1ccc2[nH]cc(C(=O)NCCC3=CCCCC3)c(=O)c2c1` gave Rad51 HR inh inactive, b-catenin transl inactive, TbHK1 inh inactive, Dynein cargo inh inactive and MT stabilizer 33.
[O-]C1=N/[N+](=C/c2ccc(Cl)cc2)CC1 was read as Rad51 HR inh inactive, b-catenin transl inactive, TbHK1 inh inactive, Dynein cargo inh inactive and MT stabilizer inactive.
CCOC(=O)c1c(C)nc2sc(C(=O)Nc3ccc(OC)cc3)c(N)c2c1-c1ccc(OC)cc1 was read as Rad51 HR inh inactive, b-catenin transl inactive, TbHK1 inh inactive, Dynein cargo inh inactive and MT stabilizer 24.
